Calls of active or inactive are those of the source. The calls are words filed in the database; no cut-off is given here.
What was measured:
[1] = target: T1, 5-hydroxytryptamine receptor 7 (Homo sapiens, UniProt P34969); assay: Binding affinity to 5-HT7 receptor (unknown origin) assessed as inhibition of radioligand binding at 10 uM by radioligand competition binding assay
Rattus norvegicus = species on record: Rattus norvegicus; assay: Binding affinity to rat GABAA BZP receptor assessed as inhibition of radioligand binding by radioligand competition binding assay; settings: concentration not given here
[2] = target: Alpha-2A adrenergic receptor (Homo sapiens) (UniProt P08913); assay: Binding affinity to andrenergic alpha2A receptor (unknown origin) assessed as inhibition of radioligand binding at 10 uM by radioligand competition binding assay
[3] = target: Muscarinic acetylcholine receptor M4 (Homo sapiens) (UniProt P08173); assay: Binding affinity to muscarinic M4 receptor (unknown origin) assessed as inhibition of radioligand binding by radioligand competition binding assay; settings: concentration not given here
Homo sapiens [4] = species on record: Homo sapiens; assay: Binding affinity to sigma2 receptor (unknown origin) assessed as inhibition of radioligand binding by radioligand competition binding assay; settings: concentration not given here
[5] = target: Sodium-dependent noradrenaline transporter (Homo sapiens) (UniProt P23975); assay: Binding affinity to NET (unknown origin) assessed as inhibition of radioligand binding by radioligand competition binding assay; settings: concentration not given here
[6] = target: Alpha-1D adrenergic receptor (Homo sapiens) (UniProt P25100); assay: Binding affinity to andrenergic alpha1D receptor (unknown origin) assessed as inhibition of radioligand binding by radioligand competition binding assay; settings: concentration not given here
[7] = target: 5-hydroxytryptamine receptor 1B (Homo sapiens, UniProt P28222); assay: Binding affinity to 5-HT1B receptor (unknown origin) assessed as inhibition of radioligand binding at 10 uM by radioligand competition binding assay
[8] = target: D(3) dopamine receptor (Homo sapiens) (UniProt P35462); assay: Binding affinity to dopamine D3 receptor (unknown origin) assessed as inhibition of radioligand binding by radioligand competition binding assay; settings: concentration not given here
[9] = target: Kappa-type opioid receptor (Homo sapiens) (UniProt P41145); assay: Binding affinity to KOR (unknown origin) assessed as inhibition of radioligand binding by radioligand competition binding assay; settings: concentration not given here
[10] = target: Sodium-dependent dopamine transporter (Homo sapiens) (UniProt Q01959); assay: Binding affinity to DAT (unknown origin) assessed as inhibition of radioligand binding by radioligand competition binding assay; settings: concentration not given here
[11] = target: Delta-type opioid receptor (Homo sapiens) (UniProt P41143); assay: Binding affinity to DOR (unknown origin) assessed as inhibition of radioligand binding by radioligand competition binding assay; settings: concentration not given here
[12] = target: 5-hydroxytryptamine receptor 2A (Homo sapiens) (UniProt P28223); assay: Binding affinity to 5-HT2A receptor (unknown origin) assessed as inhibition of radioligand binding by radioligand competition binding assay; settings: concentration not given here
[13] = target: Sodium-dependent serotonin transporter (Homo sapiens) (UniProt P31645); assay: Binding affinity to SERT (unknown origin) assessed as inhibition of radioligand binding by radioligand competition binding assay; settings: concentration not given here
[14] = target: Alpha-1A adrenergic receptor (Homo sapiens) (UniProt P35348); assay: Binding affinity to andrenergic alpha1A receptor (unknown origin) assessed as inhibition of radioligand binding by radioligand competition binding assay; settings: concentration not given here
[15] = target: T1, 5-hydroxytryptamine receptor 7; assay: Binding affinity to 5-HT7 receptor (unknown origin) assessed as inhibition of radioligand binding by radioligand competition binding assay
[16] = target: Alpha-2B adrenergic receptor (Homo sapiens, UniProt P18089); assay: Binding affinity to andrenergic alpha2B receptor (unknown origin) assessed as inhibition of radioligand binding by radioligand competition binding assay
[17] = target: D(1A) dopamine receptor (Homo sapiens) (UniProt P21728); assay: Binding affinity to dopamine D1 receptor (unknown origin) assessed as inhibition of radioligand binding by radioligand competition binding assay; settings: concentration not given here
[18] = target: 5-hydroxytryptamine receptor 2B (Homo sapiens, UniProt P41595); assay: Binding affinity to 5-HT2B receptor (unknown origin) assessed as inhibition of radioligand binding by radioligand competition binding assay
[19] = target: T2, Beta-1 adrenergic receptor (Homo sapiens, UniProt P08588); assay: Binding affinity to andrenergic beta1 receptor (unknown origin) assessed as inhibition of radioligand binding by radioligand competition binding assay
[20] = target: T2, Beta-1 adrenergic receptor; assay: Agonist activity at human beta1-adrenergic receptor expressed in CHO-K1 cells assessed as induction of cAMP accumulation after 15 mins by HTRF assay; type: functional, cell-based
Outline: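 cAMP accumulation in human β1-expressing CHO-K1 cells, quantified by HTRF. Vehicle 0.40% DMSO. Incubation 15 minutes at 37°C in HBSS with 5 mM HEPES, 0.1% BSA and 100 μM IBMX, pH 7.4. Run by a contract screening service.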

[21] = target: Translocator protein (Homo sapiens) (UniProt P30536); assay: Binding affinity to PBR (unknown origin) assessed as inhibition of radioligand binding by radioligand competition binding assay; settings: concentration not given here
[22] = target: Beta-3 adrenergic receptor (Homo sapiens, UniProt P13945); assay: Binding affinity to andrenergic beta3 receptor (unknown origin) assessed as inhibition of radioligand binding at 10 uM by radioligand competition binding assay
[23] = target: T3, 5-hydroxytryptamine receptor 1D (Homo sapiens, UniProt P28221); assay: Binding affinity to 5-HT1D receptor (unknown origin) assessed as inhibition of radioligand binding at 10 uM by radioligand competition binding assay
[24] = target: T3, 5-hydroxytryptamine receptor 1D; assay: Binding affinity to 5-HT1D receptor (unknown origin) assessed as inhibition of radioligand binding by radioligand competition binding assay
[25] = target: 5-hydroxytryptamine receptor 1A (Homo sapiens, UniProt P08908); assay: Binding affinity to 5-HT1A receptor (unknown origin) assessed as inhibition of radioligand binding by radioligand competition binding assay
[26] = target: Histamine H2 receptor (Homo sapiens) (UniProt P25021); assay: Binding affinity to histamine H2 receptor (unknown origin) assessed as inhibition of radioligand binding by radioligand competition binding assay; settings: concentration not given here
[27] = target: Beta-2 adrenergic receptor (Homo sapiens, UniProt P07550); assay: Binding affinity to andrenergic beta2 receptor (unknown origin) assessed as inhibition of radioligand binding by radioligand competition binding assay
Homo sapiens [28] = species on record: Homo sapiens; assay: Binding affinity to GABAA receptor (unknown origin) assessed as inhibition of radioligand binding by radioligand competition binding assay; settings: concentration not given here
[29] = target: 5-hydroxytryptamine receptor 1A (Homo sapiens) (UniProt P08908); assay: Binding affinity to 5-HT1A receptor (unknown origin) assessed as inhibition of radioligand binding at 10 uM by radioligand competition binding assay
[30] = target: 5-hydroxytryptamine receptor 6 (Homo sapiens, UniProt P50406); assay: Binding affinity to 5-HT6 receptor (unknown origin) assessed as inhibition of radioligand binding at 10 uM by radioligand competition binding assay
[31] = target: 5-hydroxytryptamine receptor 1E (Homo sapiens) (UniProt P28566); assay: Binding affinity to 5-HT1E receptor (unknown origin) assessed as inhibition of radioligand binding by radioligand competition binding assay; settings: concentration not given here
[32] = target: Histamine H3 receptor (Homo sapiens) (UniProt Q9Y5N1); assay: Binding affinity to histamine H3 receptor (unknown origin) assessed as inhibition of radioligand binding by radioligand competition binding assay; settings: concentration not given here

COc1cc2c3c(c1OC)-c1ccccc1[C@@H](O)[C@@H]3NCC2
inhibition [1]: > 50%
inhibition (Rattus norvegicus): < 50%
inhibition [2]: > 50%
inhibition [3]: < 50%
inhibition (Homo sapiens [4]): < 50%
inhibition [5]: < 50%
inhibition [6]: < 50%
inhibition [7]: > 50%
inhibition [8]: < 50%
inhibition [9]: < 50%
inhibition [10]: < 50%
inhibition [11]: < 50%
inhibition [12]: < 50%
inhibition [13]: < 50%
inhibition [14]: < 50%
Ki [15]: 120 nM
Ki [16]: 571 nM
inhibition [17]: < 50%
Ki [18]: 246 nM
Ki [19]: 19 nM
Activity [20]: inactive
inhibition [21]: < 50%
inhibition [22]: > 50%
inhibition [23]: > 50%
Ki [24]: 857 nM
Ki [25]: 71 nM
inhibition [26]: < 50%
Ki [27]: 13 nM
inhibition (Homo sapiens [28]): < 50%
inhibition [29]: > 50%
inhibition [30]: > 50%
inhibition [31]: < 50%
inhibition [32]: < 50%

— ChEMBL document CHEMBL4257493, “Discovery of 7-hydroxyaporphines as conformationally restricted ligands for beta-1 and beta-2 adrenergic receptors” (Medchemcomm, 2018)
